The source made the active and inactive calls. The rule behind the calls is not given here.

One test has as its system Rattus norvegicus. Kind of test: Antianaphylactic activity in antiovalbumin IgE serum-treated Wistar rat at 2 x 100 mg/kg, po administered 2.5 hrs prior to ovalbumin challenge measured after 45 mins by passive cutaneous anaphylaxis test. Particulars: in the assay text read “2 hrs and again 30 mins prior to” for “2.5 hrs prior to”. Details: dose 100 mg/kg. It is filed as functional, organism-based. In a few lines: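 Female Wistar rats, shaved and lightly anaesthetized, received an intradermal abdominal injection of diluted rat antiovalbumin IgE serum. After 24 h they were challenged iv with ovalbumin mixed with dye. Compound was given at 2 h and again at 30 min before challenge. Rats were killed 45 min after challenge and the blue area on the inner skin surface was measured.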

Test [1] can be described thus: Antianaphylactic activity in ovalbumin sensitized albino guinea pig chopped lung assessed as inhibition of antigen-induced slow-reacting substance of anaphylaxis release at 10 ug/mL after 15 mins relative to control. It is filed as functional, Cavia porcellus. In a few lines:
(§1)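 Lungs were perfused with Tyrode's, chopped into 0.5-mm cubes and split into 100-mg aliquots. Aliquots were challenged with antigen ± compound and rocked at 37 °C for 15 min. Unchallenged controls gave spontaneous release. Supernatant histamine or SRS-A was bioassayed on guinea pig ileum against standards. Values are % inhibition, mean of four samples.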

Test [2] can be described thus: Antianaphylactic activity in ovalbumin sensitized albino guinea pig chopped lung assessed as inhibition of antigen-induced histamine release at 10 ug/mL after 15 mins relative to control. The format is functional, Cavia porcellus. In a few lines: as §1
Test [3] in a line: Antianaphylactic activity in human chopped lung treated with atopic serum isolated from patients allergic to cocksfoot pollen assessed as inhibition of antigen-induced histamine release at 10 ug/mL after 15 mins relative to control. It is filed as functional. Particulars: 0.25 h. In a few lines: (§2)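 Surgical human lung (bronchial carcinoma resections) was washed in Hank's, chopped into 0.5-mm cubes and incubated for 18 h at 18 °C with atopic serum from cocksfoot pollen-allergic patients. Tissue was washed, equilibrated in Tyrode's at 37 °C and challenged with saline pollen extract ± compound for 15 min. Histamine or SRS-A in the supernatant was bioassayed on guinea pig ileum. Values are % inhibition, mean of four samples.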

Test [4] in a line: Antianaphylactic activity in human chopped lung treated with atopic serum isolated from patients allergic to cocksfoot pollen assessed as inhibition of antigen-induced slow-reacting substance of anaphylaxis release at 10 ug/mL after 15 mins relative to control. The format is functional. Particulars: 0.25 h. In a few lines:
as §2

As to `CCCCN(C(=O)C(CC)CC)c1nc(C)co1`, the outcome with Rattus norvegicus was inactive. Also, the “inhibition (INH)” value in test [1] amounted to 55%; in test [2], 29%.
For the compound `CN1CCC(=C2c3ccccc3CC(=O)c3sccc32)CC1.O=C(O)/C=C/C(=O)O` [KETOTIFEN FUMARATE], the entries for the “inhibition (INH)” value in test [1] and in test [2] were 38% and 37%, respectively.
In the case of `Cc1coc(N(C)C(=O)C(C)C)n1`, the outcome in the test on Rattus norvegicus was inactive. The “inhibition (INH)” value amounted to 25% in test [1] and 61% in test [2].
In the same order, the values of `CCCCN(C(=O)C(C)C)c1ncco1` are “inactive”, 44% and 8%.
For `CCCCN(C(=O)CC1CCCC1)c1nc(C)co1`, the outcome in the test with Rattus norvegicus was inactive. Besides, the figures for the “inhibition (INH)” value in test [1] and in test [2] were 22% and 0%, respectively. For the same compound, the inhibition at 10 µg/mL in test [3] and in test [4] was 0% each time.
In the case of `CCCCN(C(=O)C(C)CC)c1nc(C)co1` (stereo in doubt; 38) [listing 1 of 2 here], the “inhibition (INH)” value in test [1] was 63%; in test [2] it was 8%.
With `CCCCc1coc(N(CCCC)C(=O)C(C)C)n1`, in the test on Rattus norvegicus, the result was inactive. In addition, the “inhibition (INH)” value in test [1] was 14%.
Take `CCCC(=O)N(CC(C)CC)c1nc(C)co1` (stereo unspecified): in the test on Rattus norvegicus, the outcome was inactive. Moreover, the “inhibition (INH)” value in test [1] came to 33%; in test [2] it was 35%.
In the case of `CCCCN(C(=O)C(C)C)c1ncc(C)o1`, the result with Rattus norvegicus was inactive. The “inhibition (INH)” value came to 52% in test [1] and 31% in test [2].
As to `CCCCC(=O)N(c1nc(C)co1)C(C)C`, the result in the test on Rattus norvegicus was inactive. Further, the “inhibition (INH)” value in test [1] and in test [2] was 0% throughout. Moreover, the inhibition at 10 µg/mL in test [3] and in test [4] was 0% in each case.
In the case of `CCCCN(C(=O)C1CCCCCC1)c1nc(C)co1`, the result in the test on Rattus norvegicus was inactive. Further, the “inhibition (INH)” value is recorded as 49% in test [1] and 0% in test [2].
On to `CCCCCN(C(=O)C(C)C)c1nc(C)co1`, for which the result in the test with Rattus norvegicus was inactive. Besides, the “inhibition (INH)” value in test [1] is 66%; in test [2], 28%. The figures for the inhibition at 10 µg/mL in test [3] and in test [4] were 14% and 47%, respectively.
As to `CCC(=O)N(c1nc(C)co1)C(C)C`, the outcome in the test with Rattus norvegicus was inactive. Moreover, the “inhibition (INH)” value in test [1] was found to be 17%. Besides, the inhibition at 10 µg/mL in test [3] and in test [4] was 0% each time.
On to `CCCC(=O)N(CC)c1nc(C)co1`, for which, in the test with Rattus norvegicus, the result was inactive. Also, the “inhibition (INH)” value stood at 13% in test [1] and 30% in test [2].
For `CCCCN(C(C)=O)c1nc(C)co1`, the result with Rattus norvegicus was inactive. In addition, the “inhibition (INH)” value is listed as 39% in test [1] and 26% in test [2].
As for `CCCCC(=O)N(CCCC)c1nc(C)co1`, the result with Rattus norvegicus was inactive. In addition, the “inhibition (INH)” value turned out to be 49% in test [1] and 21% in test [2].
Turning to `CCCCCN(C(=O)CC)c1nc(C)co1`, in the test on Rattus norvegicus, the outcome was inactive. The “inhibition (INH)” value in test [1] came to 41%; in test [2], 16%.
Regarding `CCCCN(C(=O)C(C)CC)c1nc(C)co1` (racemic) [listing 1 of 2 here], the “inhibition (INH)” value in test [1] turned out to be 76%; in test [2], 54%. Moreover, the inhibition (usually how much of the control response was suppressed) at 10 µg/mL is 5% in test [3] and 36% in test [4].
Turning to `CC(=O)N(C)c1nc(C)co1`, the result in the test with Rattus norvegicus was inactive. Moreover, the “inhibition (INH)” value in test [1] is given as 9%; in test [2], 0%.
With `CCCC(=O)N(c1nc(C)co1)C(C)CC` (stereo unspecified), the result in the test with Rattus norvegicus was inactive. Besides, the “inhibition (INH)” value was determined as 34% in test [1] and 6% in test [2].
For `CCCC(=O)N(c1nc(C)co1)C1CCCCC1`, in that order: “inactive”, 29% and 37%.
For `CCCCN(C(=O)CCC)c1nc(C)c(C)o1`, in that order: “inactive”, 37% and 46%.
For `CCCCN(C(=O)C(C)CC)c1nc(C)co1` (stereo in doubt; 39) [listing 1 of 2 here], the “inhibition (INH)” value in test [1] is 79%; in test [2], 30%.
Regarding `CCCCN(C(=O)C1CCC1)c1nc(C)c(C)o1`, the result in the test on Rattus norvegicus was inactive. For the same compound, the “inhibition (INH)” value was determined as 10% in test [1] and 0% in test [2].
In the same order, the values of `C=CCN(C(=O)CCC)c1nc(C)co1` are “inactive”, 31% and 51%.
For `CCCCCCN(C(=O)C(C)C)c1nc(C)co1`, in that order: “inactive”, 42% and 18%.
As for `CCCCN(C(=O)C(C)C)c1ncc(CC)o1`, in the test on Rattus norvegicus, the result was inactive. In addition, the “inhibition (INH)” value is 35% in test [1] and 52% in test [2].
In the same order, the values of `CCCCN(C(=O)C(C)C)c1nc(CC)co1` are “inactive”, 41% and 20%.
In the case of `CC(=O)N(C)c1nc(C)c(C)o1`, the outcome with Rattus norvegicus was inactive. Moreover, the “inhibition (INH)” value in test [1] was determined as 17%.
On to `CCCCN(C(=O)C(C)CC)c1nc(C)co1` (stereo in doubt; 39) [listing 2 of 2 here], for which the outcome in the test on Rattus norvegicus was inactive.
Consider `CCCCN(C(C)=O)c1nc(C)c(C)o1`, for which the result in the test with Rattus norvegicus was inactive. Also, the “inhibition (INH)” value in test [1] amounted to 32%; in test [2], 13%.
On to `CCCCN(C(=O)C(C)C)c1nc(C)c(C)o1`, for which, in the test on Rattus norvegicus, the outcome was inactive. The “inhibition (INH)” value in test [1] turned out to be 43%; in test [2] it was 49%. Besides, the inhibition at 10 µg/mL is 49% in test [3] and 43% in test [4].
As to `CCCCCCN(C(C)=O)c1nc(C)co1`, the outcome with Rattus norvegicus was inactive. Also, in test [1], the “inhibition (INH)” value is given as 8%. The inhibition at 10 µg/mL in test [3] worked out at 13%; in test [4] it was 15%.
With `CCC(C)N(C(=O)C(C)C)c1nc(C)co1` (stereo unspecified), the result in the test on Rattus norvegicus was inactive. Moreover, the “inhibition (INH)” value in test [1] was found to be 13%; in test [2], 3%.
For `CCCCCCC(=O)N(CCCC)c1nc(C)co1`, in the test with Rattus norvegicus, the outcome was inactive. In addition, the “inhibition (INH)” value in test [1] came out at 8%.
As to `CCN(C(=O)C(C)C)c1nc(C)c(C)o1`, the result with Rattus norvegicus was inactive. Also, the “inhibition (INH)” value came out at 21% in test [1] and 13% in test [2].
In the same order, the values of `CCCCN(C(=O)Cc1ccccc1)c1nc(C)co1` are “inactive”, 31% and 0%.
In the case of `CCCCN(C(=O)C1CCCCC1)c1nc(C)co1`, the outcome in the test on Rattus norvegicus was inactive. The “inhibition (INH)” value amounted to 32% in test [1] and 27% in test [2]. Further, the inhibition at 10 µg/mL in test [3] was determined as 29%; in test [4], 26%.
As to `CCCCN(C(=O)C(C)C)c1nc(-c2ccc(Cl)cc2)co1`, the result with Rattus norvegicus was inactive. Besides, the “inhibition (INH)” value was 37% in test [1] and 44% in test [2].
Turning to `Cc1coc(N(C(=O)C(C)C)C(C)C)n1`, in the test on Rattus norvegicus, the result was inactive. In addition, the “inhibition (INH)” value in test [1] came to 10%. Also, the inhibition at 10 µg/mL in test [3] and in test [4] was 0% in each case.
In the case of `CCC(C)CN(C(=O)C(C)C)c1nc(C)co1` (stereo unspecified), the outcome with Rattus norvegicus was inactive. Also, the results for the “inhibition (INH)” value in test [1] and in test [2] were 37% and 29%, respectively.
Turning to `CCCCN(C(=O)C(C)CC)c1nc(C)co1` (racemic) [listing 2 of 2 here], in the test on Rattus norvegicus, the result was inactive.
Turning to `CCCCN(C(=O)C(C)C)c1nc(C2CCCCC2)co1`, the result with Rattus norvegicus was inactive. For the same compound, in test [1], the “inhibition (INH)” value stood at 0%.
For `CCCCN(C(=O)C1CCCC1)c1nc(C)co1`, the outcome in the test on Rattus norvegicus was inactive. Further, the results for the “inhibition (INH)” value in test [1] and in test [2] were 66% and 47%, respectively. Moreover, the inhibition at 10 µg/mL was determined as 0% in test [3] and 69% in test [4].
On to `C=CCN(C(=O)C(C)C)c1nc(C)co1`, for which the outcome in the test on Rattus norvegicus was inactive. Further, the “inhibition (INH)” value in test [1] turned out to be 23%; in test [2] it was 42%.
Take `CCCCN(C(=O)C(C)C)c1ncc(C2CCCCC2)o1`: the outcome in the test on Rattus norvegicus was inactive. The “inhibition (INH)” value in test [1] was 21%.
Turning to `CCCCN(C(=O)C(C)C)c1nc(-c2ccccc2)co1`, the outcome with Rattus norvegicus was inactive. Further, the “inhibition (INH)” value in test [1] is listed as 39%; in test [2] it was 23%.
With `CCCCN(C(=O)C(C)CC)c1nc(C)co1` (stereo in doubt; 38) [listing 2 of 2 here], in the test with Rattus norvegicus, the result was inactive.

The values are drawn from ChEMBL document CHEMBL3227946, “Antianaphylactic agents. 1. 2-(Acylamino)oxazoles” (1979).
